Data reported in paper PMC5110371 (Nature chemical biology, 2016).

Key:
[1] = test system: D423 ENO1-deleted glioma cells; assay: 13C-1 glucose isotope tracing; assay type: cell-based, human; details: 10 μM; for conversion of 13C-1 glucose to 13C-3 glycerate: 72 hours
Summary of the method: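 Glucose-free DMEM supplemented with 10 mM 13C-1 glucose; test compound at 10 μM. Media extracted with 80% methanol at −80 °C, centrifuged, lyophilised, redissolved in D2O and analysed by proton-decoupled 13C NMR. Glycerate was read as the peak at 64 ppm, also expressed as a ratio to 13C-3 lactate. Isogenic ENO1-rescued D423 cells served as comparison.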

ENO2 [2] = target: T1, ENO2 (Homo sapiens, UniProt P09104); assay: Thermal shift assay, purified recombinant human ENO2; assay type: binding; details: concentration not stated in the sentence (Supplementary Fig. 6: 1 µM or 25 µM)
T1 sequence (P09104 whole entry): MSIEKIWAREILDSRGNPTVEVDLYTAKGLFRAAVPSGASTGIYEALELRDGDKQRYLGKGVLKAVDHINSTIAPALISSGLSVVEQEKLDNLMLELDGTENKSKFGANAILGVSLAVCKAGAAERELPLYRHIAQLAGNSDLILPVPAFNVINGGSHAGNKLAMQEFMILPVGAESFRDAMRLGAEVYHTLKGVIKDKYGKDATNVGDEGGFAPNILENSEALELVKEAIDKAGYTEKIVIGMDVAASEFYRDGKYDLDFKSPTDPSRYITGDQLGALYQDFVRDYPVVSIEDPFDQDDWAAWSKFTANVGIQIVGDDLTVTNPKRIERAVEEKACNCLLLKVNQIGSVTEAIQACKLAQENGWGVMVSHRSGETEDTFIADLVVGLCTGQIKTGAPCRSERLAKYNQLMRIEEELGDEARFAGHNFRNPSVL
Summary of the method: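 Diluted and treated with test compound or vehicle in enolase assay buffer (10 mM KCl, 5 mM MgSO4, 100 mM triethanolamine, pH 7.4). Heated 50–90 °C for 3 min, spun 20,000 g for 10 min, supernatant ENO2 immunoblotted.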

[3] = Configurational stability in aqueous solution; assay type: physicochemical
ENO1-intact glioma cells = assay: Toxicity to ENO1-intact cells; assay type: cell-based, human; details: 10 μM, four days
Salmonella = details: cited from earlier work
[4] = test system: D423 ENO1-deleted glioma cells; assay: Time course of ATP; assay type: cell-based, human
fungi = details: cited from earlier work
Enolase 2 = Enolase 2 (Homo sapiens, UniProt P09104); assay: Cellular thermal shift assay in intact D423 ENO2 glioma cells; assay type: cell-based; details: 100 μM, without inhibitor ~65 °C
Chain of Enolase 2 (P09104 whole entry): as above
Summary of the method: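 D423 glioma cells overexpressing ENO2, grown in DMEM with 10% FBS, treated one day with 100 μM test compound or vehicle. Trypsinized, PBS-washed, resuspended in PBS at 0.5 × 10^6 cells/mL, heated on a 50–90 °C gradient. Lysed with twice the volume of 20 mM Tris-HCl, 1 mM EDTA, 1 mM β-mercaptoethanol pH 7.4, plus one dry-ice freeze-thaw. Soluble ENO2 followed by immunoblotting.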

[5] = test system: D423 ENO1-deleted glioma cells; assay: Mass spectrometric determination of 3-PGA and PEP; assay type: cell-based, human; details: 10 μM and 25 μM, 72 hours
Summary of the method: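 D423 ENO1-deleted glioma cells and isogenic ENO1-rescued controls were grown in DMEM with 10% FBS. They were treated with vehicle, 10 μM or 25 μM test compound for 72 h. Polar metabolites were extracted with 80% methanol at −80°C and quantified by mass spectrometry to give the 3-PGA/PEP ratio. Each bar is an independently treated culture; comparisons used unpaired two-tailed t-tests with Bonferroni correction.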

[6] = test system: D423 ENO1-deleted glioma cells; assay: Cell density; assay type: cell-based, human; details: 72 hours
Summary of the method: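 Cells were seeded at 1 × 10^4 cells/well in 96-well plates and treated the next day. They were then held either under hypoxia (0.1% O2, 5% CO2) or normoxia for 72 h. Cells were fixed in 10% formalin and stained with crystal violet. Dye was extracted with 10% acetic acid and absorbance read at 595 nm.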

Staphylococcus = details: cited from earlier work
E. coli = details: cited from earlier work
Vinculin = target: T2, Vinculin (Homo sapiens, UniProt P18206); assay: Thermal shift assay, internal control Vinculin; assay type: binding; details: cell lysates
T2 sequence (P18206 1-1066 isoform P18206-2): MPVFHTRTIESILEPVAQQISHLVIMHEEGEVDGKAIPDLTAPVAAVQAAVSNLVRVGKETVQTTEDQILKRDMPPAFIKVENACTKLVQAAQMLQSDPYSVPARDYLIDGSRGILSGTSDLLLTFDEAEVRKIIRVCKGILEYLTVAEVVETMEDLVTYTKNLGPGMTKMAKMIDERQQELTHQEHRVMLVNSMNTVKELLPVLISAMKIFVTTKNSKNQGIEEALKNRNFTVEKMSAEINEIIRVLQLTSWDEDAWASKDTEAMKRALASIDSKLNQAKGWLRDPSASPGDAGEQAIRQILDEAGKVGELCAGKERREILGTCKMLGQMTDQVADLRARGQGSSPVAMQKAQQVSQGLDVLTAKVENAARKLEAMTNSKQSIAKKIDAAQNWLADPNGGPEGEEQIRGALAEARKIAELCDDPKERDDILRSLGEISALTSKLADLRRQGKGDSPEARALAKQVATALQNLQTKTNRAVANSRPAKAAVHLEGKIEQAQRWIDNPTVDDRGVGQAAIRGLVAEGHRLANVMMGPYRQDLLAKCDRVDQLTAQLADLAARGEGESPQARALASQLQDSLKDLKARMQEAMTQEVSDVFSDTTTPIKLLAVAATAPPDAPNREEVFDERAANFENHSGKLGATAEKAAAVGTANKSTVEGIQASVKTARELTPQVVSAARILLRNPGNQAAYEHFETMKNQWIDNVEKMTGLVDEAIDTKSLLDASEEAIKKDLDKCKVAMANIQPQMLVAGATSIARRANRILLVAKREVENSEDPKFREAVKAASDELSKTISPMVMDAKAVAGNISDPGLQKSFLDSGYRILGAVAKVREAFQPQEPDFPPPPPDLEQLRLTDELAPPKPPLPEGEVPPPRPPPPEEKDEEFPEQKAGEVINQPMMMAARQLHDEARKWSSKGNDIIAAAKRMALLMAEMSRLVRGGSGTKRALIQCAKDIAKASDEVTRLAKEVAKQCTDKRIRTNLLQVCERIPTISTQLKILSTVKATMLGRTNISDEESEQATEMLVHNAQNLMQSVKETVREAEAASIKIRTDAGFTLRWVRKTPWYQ
Summary of the method: (§1)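 Lysates of D423 glioma cells overexpressing ENO1 or ENO2 were made in 20 mM Tris-HCl, 1 mM EDTA, 1 mM β-mercaptoethanol, pH 7.4, homogenised, sonicated and cleared at 20,000 g for 10 min. They were diluted 1:100 in enolase assay buffer (10 mM KCl, 5 mM MgSO4, 100 mM triethanolamine, pH 7.4), given test compound or vehicle, and heated 3 min at 50–90 °C. After 20,000 g spin, supernatant was immunoblotted (anti-vinculin, anti-TPI, both 1:3000).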

Enolase [7] = assay: Enolase enzymatic activity in vitro; assay type: biochemical
Enolase [8] = target: Enolase (Homo sapiens, UniProt P09104); assay: Enolase enzymatic activity in vitro; assay type: biochemical
Chain of Enolase (Homo sapiens, UniProt P09104) (P09104 whole entry): as the sequence (P09104 whole entry) above

ENO2 [9] = target: T1, ENO2; assay: Ligand-induced thermal shift assay, lysates of D423 overexpressing ENO2; assay type: binding; details: 1 μM inhibitor, cell lysates
Summary of the method: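 Lysate in 20 mM Tris-HCl, 1 mM EDTA, 1 mM β-mercaptoethanol (pH 7.4), homogenised, sonicated and cleared at 20,000 g for 10 min. Diluted 1:100 in enolase buffer (10 mM KCl, 5 mM MgSO4, 100 mM triethanolamine, pH 7.4). Treated with 1 μM test compound or vehicle, heated at 50–90 °C for 3 min, recentrifuged. ENO2 in supernatant immunoblotted; band intensity plotted versus temperature.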

[10] = test system: Gli56 ENO1-deleted glioma cells; assay: Proliferation; assay type: cell-based, human; details: Supplementary Fig. 9
Summary of the method: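 Growth was followed by IncuCyte live-cell confluence imaging every 4 h. Initial seeding was 1.5 × 10^3 cells/well in 96-well plates, with duplicate replicates. Cells were cultured in DMEM with 10% FBS. ENO1-intact cell lines were used as comparators.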

[11] = test system: D423 ENO1-deleted glioma cells; assay: Proliferation; assay type: cell-based, human
Summary of the method: (§2)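 Cells were seeded at 2 × 10^3 cells/well in 96-well plates and treated for 2 weeks across a concentration range. Medium was then refreshed, and Hoechst 33342 (total cells) plus YO-PRO-1 (apoptotic cells) were added at 1:1000 final dilution for 2 h at 37 °C. Wells were imaged and quantified by high-content imaging. Conditions were run in duplicate and expressed relative to vehicle.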

[12] = target: Triosephosphate isomerase (Homo sapiens, UniProt P60174); assay: Thermal shift assay, internal control Triosephosphate isomerase; assay type: binding; details: cell lysates
Chain of Triosephosphate isomerase (P60174 whole entry): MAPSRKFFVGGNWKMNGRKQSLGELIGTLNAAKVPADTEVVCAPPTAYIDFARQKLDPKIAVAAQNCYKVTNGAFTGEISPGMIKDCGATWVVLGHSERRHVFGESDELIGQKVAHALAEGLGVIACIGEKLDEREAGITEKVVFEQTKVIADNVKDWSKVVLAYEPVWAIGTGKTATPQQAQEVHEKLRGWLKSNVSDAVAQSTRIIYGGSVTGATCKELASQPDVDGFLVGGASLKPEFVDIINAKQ
Summary of the method: as §1

[13] = test system: D423 ENO1-rescued glioma cells; assay: Proliferation; assay type: cell-based, human
Summary of the method: as §2

[14] = 2 weeks, YO-PRO-1 positive cells

O=C1C(P(=O)(O)O)CC(O)N1O (stereo not drawn) [SF2312, (1,5-dihydroxy-2-oxopyrrolidin-3-yl)phosphonic acid]
conversion of 13C-1 glucose to 13C-3 glycerate [1]: dramatically increases
glucose consumption and lactate production in media ([1]; four days, 13C-1 glucose, D423 and Gli56 ENO1 deleted cells): profound inhibition of glucose consumption
stabilization of recombinant human ENO2 (shift of thermal denaturation curve) (ENO2 [2]): ~ 12 °C
stability of stereocenters [3]: both stereocenters underwent spontaneous epimerization
toxicity (ENO1-intact glioma cells): non-toxic
antibiotic activity (Salmonella): strong activity
time after initiation of treatment at which declines in ATP occurred [4]: 8 h
antibiotic activity (fungi): no activity
shift of the thermal melting curve of ENO2 in intact glioma cells (Enolase 2): ~ 15 °C
ratio of 3-PGA/PEP [5]: dramatic increase
concentrations at which cells were essentially eradicated ([6]; hypoxia (0.1% O2)): > 6.25 µM
eradication of cells ([6]; normoxia, 100 μM inhibitor): no eradication was observed
antibiotic activity (Staphylococcus): strong activity
antibiotic activity (E. coli): weak activity
effect on thermal stability of Vinculin (Vinculin): Neither PhAH nor SF2312 affected the thermal stability
type of inhibitor (on/off rate) (Enolase [7]; order of addition of inhibitor and substrate): slow-on/slow-off inhibitor
kinetics with respect to substrate 2-PGA (Enolase [8]; ENO2, at IC50): non-competitive kinetics
kinetics with respect to substrate 2-PGA (Enolase [8]; ENO2, at higher concentrations of inhibitor): competitive kinetics
shift in the thermal denaturation of ENO2 (ENO2 [9]): ~ 9.5 °C
melting temperature (Tm) of ENO2 (ENO2 [9]; without inhibitor ~63 °C): ~ 72.5 °C
toxicity against Gli56 versus ENO1-intact cell lines [10]: selective toxicity
concentration inhibiting proliferation ([11]; 2 weeks treatment course): low μM range
concentration at which induction of cell death starts [11, 14]: 12.5 µM
effect on thermal stability of Triosephosphate isomerase [12]: Neither PhAH nor SF2312 affected the thermal stability
concentration inhibiting proliferation ([13]; 2 weeks treatment course, ectopically re-expressing ENO1): above 200 μM
concentration at which induction of cell death is seen [13, 14]: 400 µM

O=C1C(P(=O)(O)O)CCN1O (stereo not drawn) [deoxy-SF2312, 1-hydroxy-2-oxopyrrolidin-3-ylphosphonic acid]
IC50 (Enolase [7]; read-out: IC50 as an enolase inhibitor): ~2000 nM
kinetics with respect to substrate 2-PGA (Enolase [8]; ENO2 (Fig. 1d)): clear competitive kinetics

O=C(CP(=O)(O)O)NO [PhAH, Phosphonoacetohydroxamate, reference compound]
conversion of 13C-1 glucose to 13C-3 glycerate [1]: to a lesser extent
stabilization of recombinant human ENO2 (shift of thermal denaturation curve) (ENO2 [2]): ~ 6 °C
shift of the thermal melting curve of ENO2 in intact glioma cells (Enolase 2): ~ 6 °C
concentration at which potentiation of toxicity by hypoxia is evident ([6]; hypoxia vs normoxia): 200 µM
effect on thermal stability of Vinculin (Vinculin): Neither PhAH nor SF2312 affected the thermal stability
shift in the thermal denaturation of ENO2 (ENO2 [9]): ~ 6 °C
toxicity against Gli56 versus ENO1-intact cell lines [10]: selective toxicity
effect on thermal stability of Triosephosphate isomerase [12]: Neither PhAH nor SF2312 affected the thermal stability
